Source: PubChem BioAssay
A selection: hits, their analogues and other compounds. The true share with any hit is near 2.3%.
Rtt109 Vps75 = inhibitors of C. albicans Rtt109/Vps75 HAT, primary screen, biochemical, ThioGlo CoA-SH fluorescence, plate reader. Histone acetyltransferase RTT109 (Candida albicans (strain SC5314 / ATCC MYA-2876)), …. purified Rtt109/Vps75, 4 h. inhibition, % at 34.9 µM. 330,000 compounds, 0.16% hits. AID 540336, 2011;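 active = inhibition of at least 50% in every replicate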
Target sequence (Q5AAJ8 whole entry, looked up): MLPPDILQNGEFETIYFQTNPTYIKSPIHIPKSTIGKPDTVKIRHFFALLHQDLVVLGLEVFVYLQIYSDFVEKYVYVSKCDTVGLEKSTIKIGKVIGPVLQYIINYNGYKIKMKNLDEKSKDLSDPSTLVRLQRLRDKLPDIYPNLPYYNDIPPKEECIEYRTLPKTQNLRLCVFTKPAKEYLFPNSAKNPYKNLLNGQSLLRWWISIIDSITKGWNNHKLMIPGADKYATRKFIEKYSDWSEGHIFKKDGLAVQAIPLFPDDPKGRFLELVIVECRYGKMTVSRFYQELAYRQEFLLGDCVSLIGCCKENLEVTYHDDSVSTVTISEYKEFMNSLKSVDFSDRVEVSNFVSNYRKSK
Arrestin-AP2 inh = inhibitors of beta-arrestin/AP2 binding, primary screen, biochemical, GPCR trafficking, flow cytometry | beta-arrestin 1 C-terminal peptide binding to AP2 beta2-adaptin appendage (human) | FITC-arrestin peptide / GST-AP2 beads; AP2 beta2 appendage carries R879A mutation | inhibition, % at 10 µM | 340,000 compounds, 0.31% hits | AID 504490, 2011;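 active = inhibition above a set limit, near 3 SD of compounds lacking own fluorescence, cut at about 54% in these data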;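 also: plate controls were DMSO wells for no effect and 5 µM unlabelled arrestin peptide for full effect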
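System: GST-AP2 R879A bound to glutathione beads, E. coli-expressed. Also added: 50 nM FITC-arrestin peptide. Schedule: compound with beads 12 min RT, then probe 1 h RT. Signal: bead flow cytometry, FITC channel. Read-out basis: percent response.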
N-glyco inh = increase of ERlucT glycosylation luciferase signal, primary screen, N-linked glycosylation inhibitor project, D54 ERlucT cells, luminescence, set 2 | D54 ERlucT glycosylation luciferase reporter, 24 h; percent of 100 nM tunicamycin response | reporter increase, % at 12.5 µM | 360,000 compounds, 0.23% hits;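 active = mean luciferase reporter signal, scaled so untreated is 0 and the glycosylation-blocking control 100, at or above a set limit in every replicate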;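 also: luciferase carries N-glycosylation sites so blocking glycosylation raises the light; 0% = median of neutral control wells and 100% = median of 100 nM tunicamycin wells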
PfHsp90 set2 = growth inhibition of PfHsp90-expressing yeast, primary screen, antimalarial PfHsp90 inhibitor project, S. cerevisiae, BacTiter-Glo luminescence, single point, set 2. AID 504621, 2011. 310,000 compounds, 0.32% hits. inhibition, % at 9.4 µM. BacTiter-Glo ATP, 48 h; yeast lacking PDR1 and PDR3 efflux regulators;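 active = every replicate shows inhibition above about 80%, whatever the replicate mean, limit read from the data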;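 also: 0% = DMSO neutral controls and 100% = 20 µM radicicol positive controls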
Env fusion inh = inhibitors of HIV-1 Env-driven cell-cell fusion, primary screen, HeLa-JRFL effector, CEM21 target cells, luciferase; 360,000 compounds, 1.1% hits; AID 651610, 2012; inhibition, % at 12.3 µM;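 active = mean replicate inhibition score of at least 50 and every replicate individually at or above 50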;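 also: 0% = plate neutral controls and 100% = maraviroc near 300 nM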
PAX8 inh HTS = inhibitors of PAX8-driven TPO luciferase reporter, primary screen, RMG-I cells, single concentration; SteadyGlo, 24 h; inhibition, % at 12.6 µM; 360,000 compounds, 1.2% hits; AID 652154, 2013;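 active = mean replicate inhibition at least 60% with every replicate also reaching 60%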;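 also: luciferase light reporting Pax8 driven TPO promoter activity; plate controls were median of neutral control wells for no effect and mitoxantrone controls for full effect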
An asterisk follows results filed as active; ! = a repeat was not active; [ ] = another dose, or the depositor's remark.

Results for Cn1c(=O)n(C)c2cc([N+](=O)[O-])c(N3CCN(C(=O)c4ccccc4Cl)CC3)cc21 ?
Arrestin-AP2 inh: 2; N-glyco inh: 6; PfHsp90 set2: 2; Env fusion inh: 90*

What do the screens show for `CCOC(=O)c1cc2cc(OCc3ccccc3)ccc2nc1C`?
Rtt109 Vps75: 1; Arrestin-AP2 inh: -2; N-glyco inh: -2; PfHsp90 set2: 118*; Env fusion inh: 8; PAX8 inh HTS: 16

How did COc1cc2c(c(OC)c1OC)C(c1ccc3c(c1)OCO3)CC(=O)O2 (stereo not drawn) do in these assays?
Rtt109 Vps75: -1; Arrestin-AP2 inh: 27; N-glyco inh: 3; PfHsp90 set2: -11; Env fusion inh: -8; PAX8 inh HTS: -10

Results for COc1ccc(C(=O)N/N=C/c2sc3ccccc3c2O)cc1 ?
Rtt109 Vps75: 30; Arrestin-AP2 inh: 5; N-glyco inh: -11; PfHsp90 set2: 100*

What do the screens show for `O=C(NCCN1CCOCC1)c1cccc(S(=O)(=O)N2CCCCC2)c1`?
Rtt109 Vps75: -1; Arrestin-AP2 inh: -6; N-glyco inh: 1; PfHsp90 set2: -9; Env fusion inh: 15; PAX8 inh HTS: 8

Results for CCOC(=O)Nc1c2ccccc2nc2ccccc12 ?
Rtt109 Vps75: 2; Arrestin-AP2 inh: -10; N-glyco inh: 34*; PfHsp90 set2: 0; Env fusion inh: 4; PAX8 inh HTS: -11

What do the screens show for `C[C@H](CO)N1C[C@H](C)[C@H](CN(C)S(=O)(=O)c2ccc(Cl)cc2)Oc2c(NC(=O)NC3CCCCC3)cccc2C1=O`?
PAX8 inh HTS: 92*

What do the screens show for `C[C@H](CO)N1C[C@H](C)[C@H](CN(C)S(=O)(=O)c2cccs2)OCCCC[C@H](C)Oc2ccc(NC(=O)Nc3ccc(C(F)(F)F)cc3)cc2C1=O`?
Env fusion inh: 36[16.7 µM]; PAX8 inh HTS: 75*

What do the screens show for `CN1CCc2cccc3c2[C@H]1Cc1ccc(O)c(O)c1-3`?
Rtt109 Vps75: 100*!; Arrestin-AP2 inh: 17; N-glyco inh: -9; PfHsp90 set2: 3; Env fusion inh: 39; PAX8 inh HTS: inconclusive

What do the screens show for `C[C@@H]1CN([C@@H](C)CO)S(=O)(=O)c2ccc(-c3ccc(F)cc3)cc2O[C@@H]1CN(C)C(=O)C1CCCCC1`?
Env fusion inh: 16[16.7 µM]

How did CS(=O)(=O)c1sc(C#N)c2c1C(=O)CC(c1ccccc1)C2 (stereo not drawn) do in these assays?
Rtt109 Vps75: -11; Arrestin-AP2 inh: 6; N-glyco inh: -19; PfHsp90 set2: -59; Env fusion inh: -10; PAX8 inh HTS: 131*

What do the screens show for `CCCCCN=C(N)N/N=C/c1c[nH]c2ccc(OC)cc12`?
Rtt109 Vps75: 78*; Arrestin-AP2 inh: -2; N-glyco inh: -20; PfHsp90 set2: 33; Env fusion inh: 2; PAX8 inh HTS: 107*

How did O=S(=O)(Nc1nc2ccccc2nc1Nc1cccc(S(=O)(=O)N2CCCCC2)c1)c1ccccc1 do in these assays?
Rtt109 Vps75: 7; Arrestin-AP2 inh: -10; N-glyco inh: -8; PfHsp90 set2: -28; Env fusion inh: 77*; PAX8 inh HTS: 27

What do the screens show for `COc1ccc(CCNC(=O)N2c3ccccc3Sc3ccccc32)cc1`?
Rtt109 Vps75: 7; Arrestin-AP2 inh: 1; N-glyco inh: -8; PfHsp90 set2: -7; Env fusion inh: 75*; PAX8 inh HTS: 43

How did COC(=O)c1cccc(-n2sc3ccccc3c2=O)c1 do in these assays?
Rtt109 Vps75: 130*; Arrestin-AP2 inh: 11; N-glyco inh: -3; PfHsp90 set2: 21; Env fusion inh: 16; PAX8 inh HTS: -31

Results for O=C(CCN1CCCCC1)N[C@@H]1CC[C@H](CCNS(=O)(=O)c2ccc(Cl)cc2)O[C@@H]1CO ?
Env fusion inh: -4[16.7 µM]; PAX8 inh HTS: -16

How did CCc1ccc(C(=O)CN2C(=O)NC(C)(c3ccc(C)cc3)C2=O)cc1 (stereo not drawn) do in these assays?
Rtt109 Vps75: 13; Arrestin-AP2 inh: 0; N-glyco inh: 0; PfHsp90 set2: -82; Env fusion inh: 69*; PAX8 inh HTS: -9

How did Cc1cc(NN=Cc2ccccn2)nc2ccccc12 do in these assays?
Env fusion inh: -237; PAX8 inh HTS: 41

How did O=C(N/N=C/c1ccsc1)c1cc(-c2cccs2)nc2ccccc12 do in these assays?
Rtt109 Vps75: -14; Arrestin-AP2 inh: -7; N-glyco inh: 15; PfHsp90 set2: -4; PAX8 inh HTS: 133*

Results for COc1ccc(S(=O)(=O)Nc2ccc3c(c2)C(=O)N([C@H](C)CO)C[C@@H](C)[C@H](CN(C)CC2CC2)OCCCC[C@@H](C)O3)cc1 ?
PAX8 inh HTS: -19

How did CCn1c(=O)n(CC)c2cc(N3CCCC3)c(NC(=O)c3ccccc3OC)cc21 do in these assays?
Rtt109 Vps75: 4; Arrestin-AP2 inh: 3; N-glyco inh: 11; PfHsp90 set2: -31; Env fusion inh: 18; PAX8 inh HTS: 52

What do the screens show for `Cc1cccnc1Nc1nc(-c2ccccc2)cs1`?
Rtt109 Vps75: -9; Arrestin-AP2 inh: -7; N-glyco inh: -11; PfHsp90 set2: -7; Env fusion inh: -190; PAX8 inh HTS: -66

How did c1cc2c(cc1C1=NNC(=NC3CC3)SC1)OCCO2 do in these assays?
Rtt109 Vps75: 1; Arrestin-AP2 inh: 14; N-glyco inh: -24; PfHsp90 set2: 13; Env fusion inh: 65*; PAX8 inh HTS: 96*

Results for CC(C)NC(=O)Nc1ccc2c(c1)C(=O)N([C@@H](C)CO)C[C@H](C)[C@@H](CN(C)C(=O)c1ccccc1)OCCCC[C@@H](C)O2 ?
Env fusion inh: 8[16.7 µM]; PAX8 inh HTS: 1

What do the screens show for `CC(/C=N/Nc1nc(C)cc(=O)[nH]1)=C\c1ccccc1`?
Rtt109 Vps75: 0; Arrestin-AP2 inh: -6; N-glyco inh: 3; Env fusion inh: 13; PAX8 inh HTS: -21

How did O=C(C[C@@H]1CC[C@@H]2[C@H](COC[C@H](O)CN2S(=O)(=O)c2ccc(Cl)cc2)O1)NCC1CCCCC1 do in these assays?
PAX8 inh HTS: -2

Results for C[C@H]1CCCCO[C@@H](CN(C)C(=O)NC2CCCCC2)[C@@H](C)CN([C@@H](C)CO)C(=O)c2cc(NC(=O)C3CCCCC3)ccc2O1 ?
Env fusion inh: -41[16.7 µM]; PAX8 inh HTS: 16
